Test results taken from ChEMBL document CHEMBL3808312, “Bioactive Constituents of Glycyrrhiza uralensis (Licorice): Discovery of the Effective Components of a Traditional Herbal Medicine” (J Nat Prod, 2016).

Columns and labels:
[1] = system: Influenza A virus; assay: Antiviral activity against Influenza A virus A/WSN/33(H1N1) infected in dog MDCK cells preincubated with virus for 15 mins followed by cells addition measured at 36 hrs post infection; type: functional, organism-based; details: A/WSN/1933(H1N1)
[2] = system: Influenza A virus; assay: Antiviral activity against Influenza A virus A/WSN/33(H1N1) infected in MDCK cells at 100 uM preincubated with virus for 15 mins followed by cells addition measured at 36 hrs post infection; type: functional, A/WSN/1933(H1N1)
Procedure, shortened: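 MDCK canine kidney cells grown in DMEM and infected with influenza A/WSN/33 (H1N1). Compounds screened at 100 μM. Oseltamivir phosphate served as the positive control.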

CC(=O)O[C@H]1C[C@@](C)(C(=O)O)C[C@H]2C3=CC(=O)[C@H]4[C@]5(C)CC[C@@H](O[C@@H]6O[C@H](C(=O)O)[C@H](O)[C@H](O)[C@H]6O[C@H]6O[C@@H](CO)[C@H](O)[C@@H](O)[C@@H]6O[C@H]6O[C@H](C)[C@@H](O)[C@H](O)[C@@H]6O)C(C)(C)[C@H]5CC[C@]4(C)[C@@]3(C)CC[C@]12C
IC50 [1]: 39.6 µM | Activity [2]: 47%

CC1(C)[C@@H](O[C@@H]2O[C@H](C(=O)O)[C@@H](O)[C@H](O)[C@H]2O[C@@H]2O[C@H](C(=O)O)[C@@H](O)[C@H](O)[C@H]2O)CC[C@]2(C)[C@H]3C(=O)C=C4[C@H]5C[C@@](C)(CO)C[C@@H](O)[C@]5(C)CC[C@@]4(C)[C@]3(C)CC[C@@H]12
IC50 [1]: 39.6 µM | Activity [2]: 47%

CC(=O)O[C@H]1C[C@@](C)(C(=O)O)C[C@H]2C3=CC(=O)[C@H]4[C@]5(C)CC[C@@H](O[C@@H]6O[C@H](C(=O)O)[C@@H](O)[C@H](O)[C@H]6O[C@H]6O[C@@H](CO)[C@H](O)[C@@H](O)[C@@H]6O[C@H]6O[C@H](C)[C@@H](O)[C@H](O)[C@@H]6O)C(C)(C)[C@H]5CC[C@]4(C)[C@@]3(C)CC[C@]12C
IC50 [1]: 39.6 µM | Activity [2]: 47%

CC1(C)[C@@H](O[C@@H]2O[C@H](C(=O)O)[C@@H](O)[C@H](O)[C@H]2O[C@@H]2O[C@H](C(=O)O)[C@@H](O)[C@H](O)[C@H]2O)CC[C@]2(C)[C@H]3C(=O)C=C4[C@H]5C[C@@](C)(C=O)CC[C@]5(C)CC[C@@]4(C)[C@]3(C)CC[C@@H]12
IC50 [1]: 39.6 µM | Activity [2]: 47%

C[C@]1(C(=O)O)CC[C@@]2(C)CC[C@@]3(C)C(=CC(=O)[C@H]4[C@]5(C)CC[C@@H](O[C@H]6O[C@@H](C(=O)O)[C@H](O)[C@@H](O)[C@@H]6O[C@H]6O[C@@H](C(=O)O)[C@H](O)[C@@H](O)[C@@H]6O)[C@@](C)(CO)[C@H]5CC[C@@]43C)[C@@H]2C1
IC50 [1]: 39.6 µM | Activity [2]: 47%

CC(=O)O[C@@H]1C[C@](C)(C(=O)O)C[C@@H]2C3=CC(=O)[C@@H]4[C@@]5(C)CC[C@H](O[C@@H]6O[C@H](C(=O)O)[C@@H](O)[C@H](O)[C@H]6O[C@@H]6O[C@H](C(=O)O)[C@@H](O)[C@H](O)[C@H]6O)[C@](C)(CO)[C@@H]5CC[C@@]4(C)[C@]3(C)CC[C@]21C
IC50 [1]: 39.6 µM | Activity [2]: 47%

C[C@@H]1[C@@H](O[C@@H]2O[C@H](C(=O)O)[C@@H](O)[C@H](O)[C@H]2O[C@@H]2O[C@H](C(=O)O)[C@@H](O)[C@H](O)[C@H]2O)CC[C@]2(C)[C@H]3CC=C4[C@H]5C[C@@](C)(C(=O)O)CC[C@]5(C)CC[C@@]4(C)[C@]3(C)CC[C@@H]12
IC50 [1]: 39.6 µM | Activity [2]: 47%

CC(=O)O[C@H]1C[C@@](C)(C(=O)O)C[C@H]2C3=CC(=O)[C@H]4[C@]5(C)CC[C@@H](O[C@@H]6O[C@H](C(=O)O)[C@@H](O)[C@H](O)[C@H]6O[C@@H]6O[C@H](CO)[C@H](O)[C@H](O)[C@H]6O)C(C)(C)[C@H]5CC[C@]4(C)[C@@]3(C)CC[C@]12C
IC50 [1]: 39.6 µM | Activity [2]: 47%

CC1(C)[C@@H](O[C@@H]2O[C@H](C(=O)O)[C@@H](O)[C@H](O)[C@H]2O)CC[C@]2(C)[C@H]3C(=O)C=C4[C@H]5C[C@@](C)(C(=O)O)CC[C@]5(C)CC[C@@]4(C)[C@]3(C)CC[C@@H]12
IC50 [1]: 39.6 µM | Activity [2]: 47%

CC(C)=CCc1c(O)cc(O)c2c(=O)c(-c3ccc(O)c(O)c3)coc12 [GANCAONIN L]
inhibition at 100 µM ([2]; Influenza A virus, A/WSN/1933(H1N1), MDCK): > 30%

CC(=O)O[C@@H]1C[C@](C)(C(=O)O)C[C@@H]2C3=CC(=O)[C@@H]4[C@@]5(C)CC[C@H](O[C@H]6O[C@@H](C(=O)O)[C@H](O)[C@@H](O)[C@@H]6O[C@H]6O[C@@H](C(=O)O)[C@H](O)[C@@H](O)[C@@H]6O)C(C)(C)[C@@H]5CC[C@@]4(C)[C@]3(C)CC[C@]21C
IC50 [1]: 39.6 µM | Activity [2]: 47%

CC1(C)[C@@H](O[C@@H]2O[C@H](C(=O)O)[C@@H](O)[C@H](O)[C@H]2O[C@@H]2OC[C@H](O)[C@H](O)[C@H]2O)CC[C@]2(C)[C@H]3C(=O)C=C4[C@H]5C[C@@](C)(C(=O)O)CC[C@]5(C)CC[C@@]4(C)[C@]3(C)CC[C@@H]12
IC50 [1]: 39.6 µM | Activity [2]: 47%

CCOC(=O)C1=C[C@@H](OC(CC)CC)[C@H](NC(C)=O)[C@@H](N)C1 [OSELTAMIVIR PHOSPHATE]
IC50 [1]: 45.6 µM

CC1(C)[C@@H](O[C@@H]2O[C@H](C(=O)O)[C@@H](O)[C@H](O)[C@H]2O[C@@H]2O[C@H](C(=O)O)[C@@H](O)[C@H](O)[C@H]2O)CC[C@]2(C)[C@H]3C=CC4=C5C[C@@](C)(C(=O)O)CC[C@]5(C)CC[C@@]4(C)[C@]3(C)CC[C@@H]12
IC50 [1]: 39.6 µM | Activity [2]: 47%

C[C@]1(C(=O)O)CC[C@]2(C)CC[C@]3(C)C(=CC(=O)[C@@H]4[C@@]5(C)CC[C@H](O[C@@H]6O[C@H](C(=O)O)[C@@H](O)[C@H](O)[C@H]6O[C@@H]6O[C@H](C(=O)O)[C@@H](O)[C@H](O)[C@H]6O)[C@](C)(CO)[C@@H]5CC[C@]43C)[C@H]2C1
IC50 [1]: 39.6 µM | Activity [2]: 47%

CC(=O)O[C@@H]1C[C@](C)(C(=O)O)C[C@@H]2C3=CC(=O)[C@@H]4[C@@]5(C)CC[C@H](O[C@@H]6O[C@H](C(=O)O)[C@@H](O)[C@H](O)[C@H]6O[C@@H]6O[C@H](C(=O)O)[C@H](O)[C@H](O)[C@H]6O)C(C)(C)[C@@H]5CC[C@@]4(C)[C@]3(C)CC[C@]21C
IC50 [1]: 39.6 µM | Activity [2]: 47%

C[C@@H]1O[C@@H](O[C@H]2[C@H](O[C@@H]3[C@@H](O[C@@H]4CC[C@]5(C)[C@H](CC[C@@]6(C)[C@H]5C(=O)C=C5[C@@H]7C[C@]8(C)C[C@@H](COC8=O)[C@@]7(C)CC[C@@]56C)C4(C)C)O[C@@H](C(=O)O)[C@H](O)[C@H]3O)O[C@H](C(=O)O)[C@@H](O)[C@@H]2O)[C@H](O)[C@H](O)[C@H]1O
IC50 [1]: 39.6 µM | Activity [2]: 47%

CC1(C)[C@@H](O[C@@H]2O[C@H](C(=O)O)[C@@H](O)[C@H](O)[C@H]2O[C@@H]2O[C@H](C(=O)O)[C@@H](O)[C@H](O)[C@H]2O)CC[C@]2(C)C3=CC=C4[C@H]5C[C@@](C)(C(=O)O)CC[C@]5(C)CC[C@@]4(C)[C@]3(C)CC[C@@H]12
IC50 [1]: 39.6 µM | Activity [2]: 47%

CC(=O)O[C@H]1C[C@@](C)(C(=O)O)C[C@H]2C3=CC(=O)[C@H]4[C@]5(C)CC[C@@H](O[C@@H]6O[C@H](C(=O)O)[C@@H](O)[C@H](O)[C@H]6O[C@H]6OC[C@H](O)[C@@H](O)[C@@H]6O[C@H]6O[C@H](C)[C@@H](O)[C@H](O)[C@@H]6O)C(C)(C)[C@H]5CC[C@]4(C)[C@@]3(C)CC[C@]12C
IC50 [1]: 39.6 µM | Activity [2]: 47%

C[C@]1(C(=O)O)CC[C@]2(C)CC[C@]3(C)C(=CC[C@@H]4[C@@]5(C)CC[C@H](O[C@@H]6O[C@H](C(=O)O)[C@@H](O)[C@H](O)[C@H]6O[C@@H]6O[C@H](C(=O)O)[C@@H](O)[C@H](O)[C@H]6O)[C@](C)(CO)[C@@H]5CC[C@]43C)[C@H]2C1
IC50 [1]: 39.6 µM | Activity [2]: 47%

CC(C)(O)CCc1c(O)cc2occ(-c3ccc(O)c(O)c3)c(=O)c2c1O
Activity [2]: >30%
